From ChEMBL document CHEMBL4680134, “Structural optimization of natural product nordihydroguaretic acid to discover novel analogues as AcrB inhibitors” (Eur J Med Chem, 2020) come the findings set out here.

Values after ≈ are worked out from the molar mass of the structure shown. Active and inactive are the calls of the source. The calls are words filed in the database; no cut-off is given here.

Series [1] has as its target T1, Multidrug efflux pump subunit AcrB (Escherichia coli (strain K12)) (UniProt P31224).
T1 sequence (whole entry): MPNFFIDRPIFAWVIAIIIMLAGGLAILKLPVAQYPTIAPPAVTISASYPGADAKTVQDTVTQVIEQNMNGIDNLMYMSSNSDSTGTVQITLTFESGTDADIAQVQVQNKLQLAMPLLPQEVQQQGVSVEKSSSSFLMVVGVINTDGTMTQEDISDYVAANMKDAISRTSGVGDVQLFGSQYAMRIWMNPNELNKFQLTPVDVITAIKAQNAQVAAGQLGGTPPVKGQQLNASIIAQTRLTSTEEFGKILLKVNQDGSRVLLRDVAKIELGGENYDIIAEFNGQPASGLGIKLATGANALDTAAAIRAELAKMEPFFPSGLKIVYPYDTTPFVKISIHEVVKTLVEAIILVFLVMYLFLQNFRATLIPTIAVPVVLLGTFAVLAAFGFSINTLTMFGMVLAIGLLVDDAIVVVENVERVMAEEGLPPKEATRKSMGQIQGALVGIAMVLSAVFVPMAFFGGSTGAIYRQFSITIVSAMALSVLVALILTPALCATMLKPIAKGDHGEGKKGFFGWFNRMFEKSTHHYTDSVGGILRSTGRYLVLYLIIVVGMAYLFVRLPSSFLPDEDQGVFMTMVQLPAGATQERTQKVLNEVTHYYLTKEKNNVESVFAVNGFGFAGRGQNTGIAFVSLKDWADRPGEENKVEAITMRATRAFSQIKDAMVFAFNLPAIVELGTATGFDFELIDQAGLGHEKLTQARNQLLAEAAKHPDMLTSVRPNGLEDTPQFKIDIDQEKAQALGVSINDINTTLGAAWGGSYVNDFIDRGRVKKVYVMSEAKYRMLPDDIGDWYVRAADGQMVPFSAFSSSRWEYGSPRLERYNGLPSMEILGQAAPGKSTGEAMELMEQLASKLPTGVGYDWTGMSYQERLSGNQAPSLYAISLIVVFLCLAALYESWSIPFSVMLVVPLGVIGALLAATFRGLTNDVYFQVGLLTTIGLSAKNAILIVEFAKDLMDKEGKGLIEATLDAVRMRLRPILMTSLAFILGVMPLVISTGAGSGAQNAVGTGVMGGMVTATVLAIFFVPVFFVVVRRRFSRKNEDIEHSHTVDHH
Nature of the series: Inhibition of AcrB in Escherichia coli BW25113 assessed as potentiation of rifampicin induced antibacterial activity by measuring rifampicin MIC at 256 ug/ml measured after 18 hrs by checkerboard titration method (reference value: 16 ug/ml). The settings on record: dose 256.0 µg/ml.

In series [2] the target is T1, Multidrug efflux pump subunit AcrB (Escherichia coli (strain K12)). Put plainly: Inhibition of AcrB in Escherichia coli BW25113 assessed as potentiation of erythromycin induced antibacterial activity by measuring erythromycin MIC at 256 ug/ml measured after 18 hrs by checkerboard titration method (reference value: 64 ug/ml). The settings on record: dose 256.0 µg/ml.

For series [3] the target is unchanged. Nature of the series: Inhibition of AcrB in Escherichia coli BW25113 assessed as potentiation of levofloxacin induced antibacterial activity by measuring levofloxacin MIC at 256 ug/ml measured after 18 hrs by checkerboard titration method (reference value: 0.06 ug/ml). The conditions noted are these: dose 256.0 µg/ml.
Series [4] concerns Cell membrane. Put plainly: Induction of outer membrane permeabilization in wild type Escherichia coli BW25113 assessed as increase in nitrocefin hydrolysis at 256 ug/ml by spectrophotometry analysis. The conditions noted are these: dose 256 µg/ml. The method, boiled down:
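Outer-membrane permeability: intact E. coli treated with 10 µM CCCP to block nitrocefin efflux, then exposed to compound. Nitrocefin hydrolysis by periplasmic β-lactamase followed as increasing absorbance at 490 nm over time. Polymyxin B as permeabilizer control, untreated cells as baseline. Duplicate experiments on different days.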

The subject of series [5] is Cell membrane. Put plainly: Induction of inner membrane permeabilization in CCCP treated wild type Escherichia coli BW25113 at 64 ug/ml measured after 10 mins by Di0C2(3) probe based fluorimetric method. The conditions noted are these: escherichia coli bw25113, 10 min, dose 64 µg/ml. The method, boiled down:
(§1)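 Cells left untreated or exposed to compound at 8-256 µg/mL for 10 min, then DiOC2(3) added and fluorescence followed to plateau. Cells re-energized with 0.5% glucose; membrane potential build-up read as fluorescence rise to plateau, then dissipated with CCCP.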

In series [6] the target is T1, Multidrug efflux pump subunit AcrB (Escherichia coli (strain K12)). Nature of the series: Inhibition of AcrB in Escherichia coli BW25113 assessed as reduction in glucose-induced nile red efflux at 100 to 200 uM preincubated for 15 mins followed by nile red addition and incubated for 3 hrs in shaker in presence of CCCP by fluorimetric analysis. The settings on record: dose 100-200 µM, time 195.0 min. The method, boiled down: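 Whole-cell efflux: wild-type and ΔAcrB cells preloaded with Nile Red, with or without compound, before fluorescence readings. Efflux triggered at 100 s with 0.2% glucose and followed by fluorometry. The ΔAcrB strain marks maximal accumulation. Triplicate experiments with different cell batches.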

For series [7] the target is unchanged. Nature of the series: Inhibition of AcrB in Escherichia coli BW25113 assessed as potentiation of levofloxacin induced antibacterial activity by measuring levofloxacin MIC at 8 ug/ml measured after 18 hrs by checkerboard titration method (reference value: 0.06 ug/ml). The settings on record: dose 8.0 µg/ml.
For series [8], the system named is Cell membrane. Put plainly: Induction of inner membrane permeabilization in CCCP treated wild type Escherichia coli BW25113 at 128 ug/ml measured after 10 mins by Di0C2(3) probe based fluorimetric method. The settings on record: escherichia coli bw25113, 10 min, dose 128 µg/ml. The method, boiled down:
as §1

Series [9] has as its target T1, Multidrug efflux pump subunit AcrB (Escherichia coli (strain K12)). Put plainly: Inhibition of AcrB in Escherichia coli BW25113 assessed as potentiation of erythromycin induced antibacterial activity by measuring fold change in erythromycin MIC at 128 ug/ml measured after 18 hrs by checkerboard titration method relative to erythromycin alone. The conditions noted are these: dose 128.0 µg/ml.

Series [10] has the same target. Put plainly: Inhibition of AcrB in Escherichia coli BW25113 assessed as potentiation of levofloxacin induced antibacterial activity by measuring fold change in levofloxacin MIC at 32 ug/ml measured after 18 hrs by checkerboard titration method relative to levofloxacin alone. The conditions noted are these: dose 32.0 µg/ml.
Series [11] shares this target. Nature of the series: Inhibition of AcrB in Escherichia coli BW25113 assessed as potentiation of chloramphenicol induced antibacterial activity by measuring fold change in chloramphenicol MIC at 128 ug/ml measured after 18 hrs by checkerboard titration method relative to chloramphenicol alone. The conditions noted are these: dose 128.0 µg/ml.
The target is the same in series [12]. Put plainly: Inhibition of AcrB in Escherichia coli BW25113 assessed as potentiation of tetraphenylphosphonium induced antibacterial activity by measuring fold change in tetraphenylphosphonium MIC at 256 ug/ml measured after 18 hrs by checkerboard titration method relative to tetraphenylphosphonium alone. The settings on record: dose 256.0 µg/ml.
Series [13] is described as follows: Growth inhibition of Escherichia coli harboring AcrB deletion mutant at higher concentration after 18 hrs by broth microdilution assay. The method, boiled down: (§2)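 MIC determined by 96-well broth microdilution in E. coli BW25113 expressing AcrB ((+)AcrB) and an isogenic acrB-deleted strain ((-)AcrB). Used to set the compound concentrations for synergy testing that produce no direct antibacterial effect.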
(Dilution methods test growth across graded concentrations, often in twofold steps.)

Series [14] can be described thus: Growth inhibition of Escherichia coli BW25113 expressing AcrB after 18 hrs by broth microdilution assay. The method, boiled down: as §2
Series [15] addresses T1, Multidrug efflux pump subunit AcrB (Escherichia coli (strain K12)). Put plainly: Inhibition of AcrB in Escherichia coli BW25113 assessed as potentiation of erythromycin induced antibacterial activity by measuring fold change in erythromycin MIC at 32 ug/ml measured after 18 hrs by checkerboard titration method relative to erythromycin alone. The settings on record: dose 32.0 µg/ml.

Consider `Oc1ccc(CCCCc2ccc(Cl)cc2)cc1O`, for which the MIC in [1] was determined as 16 µg/mL; in series [2], 64 µg/mL; in series [3], 0.06 µg/mL.

On to `C[C@H](Cc1ccc(O)c(O)c1)[C@@H](C)Cc1ccc(O)c(O)c1` [MASOPROCOL], for which the figures for the MIC in [1], in series [2] and in series [3] were 16 µg/mL, 32 µg/mL and 0.03 µg/mL, respectively. The Activity entry in the series with Cell membrane [4] is on record as “Toxic”.

`Oc1ccc(CCCCc2ccc(Br)cc2)cc1O`: the MIC was determined as 16 µg/mL in [1], 64 µg/mL in series [2] and 0.06 µg/mL in series [3].

Consider `Oc1ccc(CCCCCCc2ccc(O)c(O)c2)cc1O`, for which the figures for the MIC in series [1], in series [2] and in series [3] were 16 µg/mL, 64 µg/mL and 0.06 µg/mL, respectively.

Take `Oc1ccc(CCCCCCCc2ccc(O)c(O)c2)cc1O`: the MIC in series [1] is 16 µg/mL; in series [2], 64 µg/mL; in series [3] it was 0.06 µg/mL. The Activity result in the series with Cell membrane [5] is given as “Non-Toxic”. Also, the inhibition result in series [6] was “Active”.

For the compound `O=C(NCCc1ccc(O)c(O)c1)c1ccc(O)c(O)c1`, the Activity result in the series on Cell membrane [5] and in the series with Cell membrane [4] was “Non-Toxic” in each case. The inhibition entry in series [6] was “Active”. Also, the MIC in series [7] came to 0.06 µg/mL.

On to `Oc1ccc(CCCCc2ccccc2O)cc1O`, for which the MIC in series [1] is 16 µg/mL; in series [2], 32 µg/mL; in series [3], 0.06 µg/mL. The Activity result in the series with Cell membrane [8] is “Toxic”.

Take `Oc1ccc(CCCCc2cc(O)c(O)c(O)c2)cc1O`: the MIC in series [1] was determined as 16 µg/mL; in series [2], 32 µg/mL; in series [3], 0.06 µg/mL. Further, the Activity entry in the series on Cell membrane [4] and with Cell membrane [8] was “Non-Toxic” each time.

On to `O=C(NCCc1ccc(O)c(O)c1)c1ccc(Br)cc1`, for which the MIC in series [7] turned out to be 0.06 µg/mL.

With `Oc1ccc(CCCCc2ccc(O)c(O)c2)cc1O`, the MIC was 16 µg/mL in [1], 32 µg/mL in [2] and 0.06 µg/mL in series [3].

Consider `O=C(NCCc1ccc(O)c(O)c1)c1cc(O)c(O)c(O)c1`, for which the Activity result in the series with Cell membrane [5] is reported as “Non-Toxic”. Besides, the values for the fold change (FC) in series [9], in [10] and in series [11] were 4, 2 and 4, respectively. Also, in series [7], the MIC amounted to 0.06 µg/mL.

`Nc1cc(N)cc(C(=O)NCCc2ccc(O)c(O)c2)c1`: the Activity entry in the series on Cell membrane [5] was “Non-Toxic”. In addition, the inhibition entry in series [6] was “Active”. Moreover, the MIC in series [7] was found to be 0.06 µg/mL.

Consider `Oc1ccc(CCCCc2cc3cccc4ccc5cccc2c5c43)cc1O`, for which the MIC in [1] stood at 16 µg/mL; in [2], 32 µg/mL; in series [3] it was 0.06 µg/mL.

In the case of `Nc1ccc(C(=O)NCCc2ccc(O)c(O)c2)cc1`, the fold change (FC) in series [9] and in [11] was 4 each time. Besides, the MIC in series [7] stood at 0.06 µg/mL.

Turning to `O=C(NCCc1ccc(O)c(O)c1)c1ccc(C(F)(F)F)cc1`, the MIC in series [7] was 0.06 µg/mL.

Consider `Nc1ccccc1C(=O)NCCc1ccc(O)c(O)c1`, for which the MIC in series [7] was found to be 0.06 µg/mL.

Turning to `Oc1ccc(CCCc2ccc(O)c(O)c2)cc1O`, the MIC was determined as 16 µg/mL in series [1], 32 µg/mL in series [2] and 0.06 µg/mL in series [3]. In the series on Cell membrane [4], the Activity entry is reported as “Non-Toxic”.

Turning to `Oc1ccc(CCCCCc2ccc(O)c(O)c2)cc1O`, the results for the MIC in series [1], in [2] and in [3] were 16 µg/mL, 64 µg/mL and 0.06 µg/mL, respectively. In addition, in series [6], the inhibition entry was “Active”. The fold change (FC) in series [12] was 32. Besides, the “growth inhibition (GI)” value in [13] is given as “Toxic”. Further, the Activity result in the series with Cell membrane [8] was “Toxic”.

As for `O=C(NCCc1ccc(O)c(O)c1)c1ccccc1O`, in series [10], the fold change (FC) was determined as 2. For the same compound, the Activity result with Cell membrane [4] is on record as “Non-Toxic”. The MIC in series [7] was found to be 0.06 µg/mL.

Regarding `Cc1ccc(C(=O)NCCc2ccc(O)c(O)c2)cc1`, the MIC in series [14] is 64 µg/mL (≈ 236 µM); in [7] it was 0.06 µg/mL. In addition, the fold change (FC) in series [15] was 4. Moreover, the “growth inhibition (GI)” value in series [13] was “Toxic”.
